How the values were obtained:
[1] = melting temperature; fluorescence melt of hairpins on a sequencing array, two-state fit, raised by 9.35 °C to match UV melts; details: sodium 0.088 M
Procedure, shortened: (§1)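 Melting temperature and folding enthalpy were derived from bootstrapped two-state fits. The fitted temperatures were raised by 9.35 °C to agree with UV melts, and four replicates were combined by inverse variance. The underlying data were Cy3 fluorescence images of library hairpins, with annealed Cy3 and quencher oligos, on a sequenced MiSeq flow cell in 50 mM Na-HEPES pH 8.0, 25 mM NaCl, taken in 2.5 °C steps up to 60 °C, normalised to pre-quench Cy3 and to control constructs.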

[2] = folding enthalpy; higher = less favourable; fluorescence melt of hairpins on a sequencing array, two-state fit; details: sodium 0.088 M
Procedure, shortened: as §1

Sequence	Tm [1] [°C]	folding enthalpy [2] [kcal/mol]
GCCACCGAAAGGTCGGC ((((((....))).)))	59	-29.9
GCCACCGAAAGGTCGGGC ((((((....)))..)))	48	-25.6
GCCACCGAAAGGTTCGGC ((((((....)))..)))	46.5	-16.8
GCCACCGAAAGGTTGGC ((((((....))).)))	60.5	-33.9
GCCACCGAAAGGTTGGGC ((((((....)))..)))	52.6	-20.8
GCCACCGCGAAAGCGGGC (((..(((....))))))	47.5	-7.35
GCCACCGGAAACAGTGGC (((((.(....).)))))	52.6	-30.7
GCCACCGGAAACGACGGC (((..((....))..)))	41.4	-24.9
GCCACGCGAAAGCATTGC ((.(.((....)).).))	28.7	-11.6
GCCACGCGAAAGCGATGC ((..(((....)))..))	43.3	-12.7
GCCACGCGAAAGCGGAGC ((..(((....)))..))	54.4	-17.1
GCCACGCGAAAGCTTAGC ((.(.((....)).).))	30.1	-6.78
GCCAGAACGAAAGTTGGC (((..(((....))))))	49.8	-35.8
GCCAGACCGAAAGGTGGC (((..(((....))))))	53.7	-42.4
GCCAGACGAAAGTCGGC (((.(((....))))))	66.6	-27.6
GCCAGAGCGAAAGCTGGC (((..(((....))))))	60	-31.3
GCCAGAGGAAACCCTGGC (((((.(....).)))))	52.4	-41
GCCAGAGGAAACTCTGAC (.(((((....))))).)	38.6	-18.3
GCCAGCGAAAGCTAAGGC ((((((....)))..)))	53.7	-21.2
GCCAGCGAAAGCTCCGGC ((((((....)))..)))	44.5	-19.9
GCCAGGAAACTGGC (((((....)))))	63.2	-38.2
GCCAGGCGAAAGCAAGGC (((..((....))..)))	60.6	-26.5
GCCAGGCGAAAGCCACGC ((..(((....)))..))	38.8	-13.1

Sequence	Tm [1] [°C]	folding enthalpy [2] [kcal/mol]
GCCAGGCGAAAGCCATGC ((..(((....)))..))	42.3	-13.6
GCCAGGCGAAAGCCCTGC ((..(((....)))..))	45.1	-12.4
GCCAGGCGAAAGCCGAGC ((..(((....)))..))	52.2	-13.3
GCCAGGCGAAAGCGGGGC (((..((....))..)))	63.2	-23.9
GCCAGGCGAAAGCTTTGC ((.(.((....)).).))	33.4	-11.5
GCCAGTCGAAAGACGGC (((.(((....))))))	61.6	-33.8
GCCAGTTCGAAAGAAGGC (((..(((....))))))	37.1	-20.2
GCCATACCGAAAGGTGGC (((..(((....))))))	53.4	-24.4
GCCATACGAAAGTAGGGC (((.(((....))).)))	60.5	-38
GCCATCGAAAGATACGGC ((((((....)))..)))	41.5	-26.4
GCCATCGAAAGATAGGC ((((((....))).)))	50.1	-30.3
GCCATCGGAAACGATGAC (.(((((....))))).)	48.6	-16
GCCATGACGAAAGTCGGC (((..(((....))))))	51	-20
GCCATGCGAAAGCACAGC ((..(((....)))..))	36.6	-11.2
GCCATGGGAAACCATAGC ((.((((....)))).))	36.5	-25.6
GCCATTCCGAAAGGAGGC (((..(((....))))))	44.2	-18.4
GCCATTTCGAAAGAAGGC (((..(((....))))))	33.1	-25.1
GCCCAAACGAAAGTTGGC (((..(((....))))))	45	-19.2
GCCCAAGGAAACCTAGGC (((.(.(....).).)))	32.8	-22.2
GCCCAAGGAAACTTGAGC ((.((((....)))).))	37.7	-25.1
GCCCACGAAAGTGAAGGC ((((((....)))..)))	52.1	-28.2
GCCCACGAAAGTGTAGGC ((((((....)))..)))	52.8	-24.5
GCCCACGGAAACGCGGGC ((((.((....)).))))	62.3	-47.5

Sequence	Tm [1] [°C]	folding enthalpy [2] [kcal/mol]
GCCCAGCCGAAAGGCGGC (((..(((....))))))	62.4	-10.6
GCCCAGCGAAAGCACGGC (((..((....))..)))	52.1	-18.4
GCCCAGCGAAAGCATGGC (((..((....))..)))	56	-16
GCCCAGCGAAAGCCGAGC ((.(.((....)).).))	40.6	-7.29
GCCCAGCGAAAGCTATGC ((..(((....)))..))	25.6	-5.13
GCCCAGCGAAAGCTTAGC ((..(((....)))..))	32.8	-8.7
GCCCATGGAAACATGAGC ((.((((....)))).))	43.1	-27.9
GCCCATGGAAACATGGAC (.(((((....))))).)	46.7	-15.1
GCCCCACGAAAGTGTGGC (((.(((....))).)))	57.9	-35.9
GCCCCCGAAAGGGACGGC ((((((....)))..)))	50.9	-21
GCCCCCGAAAGGGCGGGC ((((((....)))..)))	63.7	-17.9
GCCCCCGAAAGGGGTGGC ((((((....)))..)))	56.6	-12.8
GCCCCCGAAAGGGTCGGC ((((((....)))..)))	50.4	-17.1
GCCCCCGAAAGGGTTGGC ((((((....)))..)))	52.6	-18
GCCCCGCGAAAGCAGAGC ((.(.((....)).).))	32.8	-11.5
GCCCCGCGAAAGCATGGC (((..((....))..)))	45.4	-17.4
GCCCCGCGAAAGCCAGGC (((..((....))..)))	44.8	-20.8
GCCCCGCGAAAGCCGGGC ((((.((....)).))))	66.4	-18.3
GCCCCGCGAAAGCGGAGC ((.((((....)))).))	68.1	-22
GCCCCGCGAAAGCTGTGC ((.(.((....)).).))	30.4	-12.1
GCCCCGGCGAAAGCCGGC (((..(((....))))))	39.8	-2.7
GCCCCGGGAAACCAGGGC ((((.((....)).))))	55.5	-33
GCCCGATCGAAAGATGGC (((..(((....))))))	40.2	-23.6

Sequence	Tm [1] [°C]	folding enthalpy [2] [kcal/mol]
GCCCGCCGAAAGGCAGGC (((.(((....))).)))	69	-20.8
GCCCGCCGAAAGGCCGGC (((.(((....))).)))	64.8	-19.4
GCCCGCCGAAAGGCTGGC (((.(((....))).)))	65.1	-36.2
GCCCGCGAAAGCGTCGGC ((((((....)))..)))	56.5	-17.9
GCCCGCGAAAGCGTGGGC ((((((....)))..)))	68.6	-24.9
GCCCGCGGAAACGCGAGC ((.((((....)))).))	62.2	-17.3
GCCCGGCGAAAGCAAGGC (((..((....))..)))	59	-18.6
GCCCGGCGAAAGCAGCGC ((.(.((....)).).))	46.5	-16.4
GCCCGGCGAAAGCCATGC ((..(((....)))..))	28.8	-8.55
GCCCGGCGAAAGCCTAGC ((..(((....)))..))	27.2	-13.8
GCCCGGCGAAAGCGAGGC (((..((....))..)))	58.9	-16.6
GCCCGGCGAAAGCTGAGC ((.(.((....)).).))	48.7	-18.3
GCCCGGGGAAACCCAGGC (((.(((....))).)))	52.8	-32.6
GCCCGTCGAAAGACCGGC (((.(((....))).)))	52.6	-38.4
GCCCGTCGAAAGACTGGC (((.(((....))).)))	55.4	-48.7
GCCCGTGGAAACACGAGC ((.((((....)))).))	50.8	-24
GCCCTACCGAAAGGTGGC (((..(((....))))))	49	-20.8
GCCCTAGGAAACCAAGGC (((.(.(....).).)))	28.2	-12
GCCCTCGAAAGAGAGGC ((((((....))).)))	58.2	-31.1
GCCCTCGAAAGAGCGGGC ((((((....)))..)))	50.1	-29.2
GCCCTCGAAAGAGGCGGC ((((((....)))..)))	56	-19.1
GCCCTCGAAAGAGGGGGC ((((((....)))..)))	68.4	-15.1

— the array DNA melting data of Ke et al. (doi:10.1101/2024.01.08.574731)
